High-throughput results as filed in PubChem.
This is a sample that favours compounds with a hit; in the whole collection about 1.3% have one here.
Casp6 inh: blocks human caspase-6 cleavage activity. P55212. purified caspase-6, Z-VEID-R110 cleavage fluorescence. inhibition, % at 12.5 µM. 350,000 compounds, 0.53% hits;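 active = mean inhibition across replicates at least about 35%, with every replicate also reaching that limit, limit read from the data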
LEDGF integ inh: blocks HIV-1 LEDGF/p75-dependent DNA integration; TR-FRET IN-LEDGF/p75 DNA integration, Eu/Cy5; inhibition, % at 3.7 µM; 370,000 compounds, 0.64% hits; AID 743269;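 active = inhibition above the screen-wide mean plus 3 SD, cut at about 13% in these data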;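 note: signal is the Cy5 over europium emission ratio at 671 and 618 nm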
ASAP1 inh: blocks human ASAP1-stimulated Arf1 GTP hydrolysis. inhibition, % at 16.5 µM. GDP FP detection. 360,000 compounds, 0.19% hits. Q9ULH1
Target sequence (Q9ULH1 325-724 limits assumed): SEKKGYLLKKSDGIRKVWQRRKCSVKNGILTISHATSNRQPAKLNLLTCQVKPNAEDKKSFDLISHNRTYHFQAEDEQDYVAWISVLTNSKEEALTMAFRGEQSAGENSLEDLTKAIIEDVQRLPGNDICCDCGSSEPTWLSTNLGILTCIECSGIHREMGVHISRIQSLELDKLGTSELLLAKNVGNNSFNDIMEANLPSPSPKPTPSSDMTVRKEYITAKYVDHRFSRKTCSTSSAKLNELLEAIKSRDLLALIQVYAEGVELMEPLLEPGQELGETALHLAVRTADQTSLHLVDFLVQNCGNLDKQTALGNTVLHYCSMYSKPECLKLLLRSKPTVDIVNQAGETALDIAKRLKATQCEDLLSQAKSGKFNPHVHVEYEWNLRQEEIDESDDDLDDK
ARFGAP1 inh: inhibitors of rat ARFGAP1; Arfgap1-stimulated ARF1 GTP hydrolysis, GDP FP detection; inhibition, % at 16.5 µM; 360,000 compounds, 0.26% hits; AID 651572;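 active = inhibition above a per-plate limit, mean inhibition of low control wells plus 3 SD, cut at about 25% in these data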
Target sequence (Q62848 1-136 limits assumed): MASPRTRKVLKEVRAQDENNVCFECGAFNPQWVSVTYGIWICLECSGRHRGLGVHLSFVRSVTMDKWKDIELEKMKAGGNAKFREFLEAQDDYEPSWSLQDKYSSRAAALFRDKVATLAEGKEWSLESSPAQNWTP
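System: truncated rat Arfgap1 GAP domain / Benchmarks: high control wells lacking Arfgap1, low control full reaction with DMSO / Times: compound-enzyme preincubation 20 min, reaction 120 min, detection 60 min, 25 °C / Repeats: one replicate per compound / Also added: human ARF1(Δ1-17)-GTP substrate / Measured by: Tracer-displacement fluorescence polarization with EDTA stop, 620/688 nm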
TDP2 inh: TDP2 (human) inhibition, absorbance primary screen | 370,000 compounds, 0.34% hits | inhibition, % at 12.8 µM | AID 720702 | recombinant TDP2, T5PNP hydrolysis, p-nitrophenol absorbance 415 nm;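 active = inhibition above the mean of all tested compounds plus 3 SD, set per campaign, cut at about 25% in these data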
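Test system: human TDP2 enzyme; Input: 120 nM TDP2 per well; Buffer or medium: Mg2+-containing Tris-HCl buffer, pH 7.5; Reagent: 5 mM T5PNP; Dosing: 12.8 µM single point, 1% DMSO; Incubation: reaction 2 h, 37 °C; Detection: p-Nitrophenol epi absorbance; Read-out: % inhibition relative to enzyme-containing and enzyme-free wells; Replicates: single well per compound.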
ASAP1 inh confirm: confirmation of human ASAP1 inhibitors; ASAP1-stimulated Arf1 GTPase, GDP fluorescence polarization; inhibition, % at 16.5 µM; shares compounds with ASAP1 inh; 620 compounds, 37% hits;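 active = mean inhibition over triplicates exceeds the hit threshold derived for the earlier primary screening run, cut at about 25% in these data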
ARFGAP1 confirm: confirmation of rat ARFGAP1 inhibitors | ARFGAP1-stimulated ARF1 GTP hydrolysis, GDP tracer FP | 890 compounds, 30% hits | inhibition, % at 16.5 µM | shares compounds with ARFGAP1 inh;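 active = average inhibition over triplicates above the hit cutoff set in the earlier primary screen, cut at about 25% in these data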
TDP2 inh conf: human TDP2 inhibition, confirmation; 1,100 compounds, 22% hits; AID 743263; inhibition, % at 12.8 µM; shares compounds with TDP2 inh; recombinant human TDP2, absorbance read-out
IN multimer up: HIV-1 integrase multimerization activation, counter-screen; shares compounds with LEDGF integ inh; TR-FRET HIV-1 integrase multimerization, biochemical; activation, % at 7.7 µM; 2,000 compounds, 17% hits; AID 1053131; in the data active = activation above about 8.9%
TRFRET interf: optically interferes with TR-FRET readout in LEDGF counter-screen; shares compounds with LEDGF integ inh; TR-FRET optical interference counterscreen, HIV-1 IN multimerization; inhibition, % at 7.7 µM; 2,000 tested, under 10 active; AID 1053135;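 active = inhibition above the mean over all tested compounds plus 3 SD, which no compound reached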
IN-LEDGF confirm: confirmation of HIV-1 LEDGF/p75-dependent integration inhibitors | inhibition, % at 3.7 µM | shares compounds with LEDGF integ inh | TR-FRET LEDGF/p75-dependent HIV-1 integration, biochemical | 2,000 compounds, 36% hits; in the data active = inhibition above about 14%
Of the large screens only hits and unclear results are named; the others gave an inactive call (follow-up assays come after a bar, where shown). Cut-off read from the data, not from the text of the source, unless noted: active = inhibition above about 25%; inactive = the rest.

Fc1ccc(Nc2cncc(-c3ccsc3)c2)cc1Cl	LEDGF integ inh 38.3, ASAP1 inh 39.1, ARFGAP1 inh 28.5, TDP2 inh 80.7 | ASAP1 inh confirm inactive | ARFGAP1 confirm inactive | TDP2 inh conf 51.7 | IN multimer up inactive | TRFRET interf inactive | IN-LEDGF confirm 15.8
Cn1c(=O)c2c(-c3ccccc3F)c3c(nc2n(C)c1=O)-c1ccccc1C3O (stereo unspecified)	ARFGAP1 inh 25 (no result: Casp6 inh) | ARFGAP1 confirm inactive
C[C@@H]1CN([C@H](C)CO)C(=O)c2cc(NC(=O)C3CCCCC3)ccc2O[C@@H](C)CCCCO[C@H]1CN(C)S(=O)(=O)c1ccccc1	none (no result: LEDGF integ inh, ASAP1 inh, ARFGAP1 inh, TDP2 inh)
Nc1cc(Cl)nnc1Cl	ARFGAP1 inh 25.0 (no result: Casp6 inh) | ARFGAP1 confirm inactive
CC(=O)Nc1ccc(OCC(O)Cn2c3ccccc3c3ccccc32)c(C)c1 (stereo unspecified)	ARFGAP1 inh 25 (no result: Casp6 inh) | ARFGAP1 confirm 26
O=C1CSC(c2ccc([N+](=O)[O-])cc2)N1c1ccccc1 (stereo unspecified)	none
Cc1cccc(Nc2ncccc2C(=O)NCc2cccs2)c1C	ARFGAP1 inh 26 (no result: Casp6 inh) | ARFGAP1 confirm inactive
CCCCN1C(=O)C(CC(=O)NC2CCCC2)CC(C(=O)N(C)C)=C1C (stereo unspecified)	none
CC1=C(SCc2ccccc2)C(=O)c2ccccc2C1=O	Casp6 inh 64.3, LEDGF integ inh 24.4, ASAP1 inh 31.8, TDP2 inh 51.3 | ASAP1 inh confirm inactive | IN multimer up inactive | TRFRET interf inactive | IN-LEDGF confirm 43.9
CCOC(=O)c1oc2ccccc2c1NC(=O)c1ccc(Cl)s1	ARFGAP1 inh 32 | ARFGAP1 confirm inactive
Cc1cc(O)c(C(C)C)cc1C1(c2cc(C(C)C)c(O)cc2C)OC(=O)c2ccccc21	ARFGAP1 inh 27 | ARFGAP1 confirm inactive
Cn1c(SCc2ccccc2)nccc1=O	none
O=c1[nH]c(-c2ccccn2)cc2ccccc12	none (no result: Casp6 inh)
Cn1c(N)c(C(=O)CCc2ccccc2)c(=O)n(C)c1=O	none
C=CCNc1nc(NCc2cccc(OC)c2)c2sc(-c3ccccc3)cc2n1	ARFGAP1 inh 26.3 | ARFGAP1 confirm 26.4
O=C(COC(=O)c1ccccc1F)Nc1ccc(S(=O)(=O)N2CCOCC2)cc1	ARFGAP1 inh 26.8 | ARFGAP1 confirm inactive
COC(=O)c1ccccc1NC(=O)c1cnn2c(C(F)F)cc(C3CC3)nc12	none (no result: Casp6 inh)
Cc1ccc(/C=C2\SC(=S)N(C3CCS(=O)(=O)C3)C2=O)cc1 (stereo unspecified)	none
COc1ccc(-n2c(N)c(C(=O)NCC3CCCO3)c3nc4ccccc4nc32)c(OC)c1 (stereo unspecified)	LEDGF integ inh 19.2, ASAP1 inh 31.3, ARFGAP1 inh 27.8, TDP2 inh 73.5 (no result: Casp6 inh) | ASAP1 inh confirm inactive | ARFGAP1 confirm inactive | IN multimer up inactive | TRFRET interf inactive | IN-LEDGF confirm inactive
CC(C)NC(=O)N1[C@@H]2c3cccc(=O)n3C[C@H]1[C@H](CO)[C@H]2C(=O)N1CCC(Cc2ccccc2)CC1	none (no result: LEDGF integ inh, ASAP1 inh, ARFGAP1 inh, TDP2 inh)
NS(=O)(=O)c1ccc(CNC(=O)c2ccc(C(=O)c3ccccc3)cc2)cc1	none
CCCCCn1c(=O)[nH]c2cc(C(=O)NCCN(CC)CC)ccc2c1=O	none (no result: Casp6 inh)
COc1ccc2c(c1)CC/C(=C\C=C\c1ccccc1OC)C2=O	none (no result: Casp6 inh)
CCc1c(-c2ccc(OC)c(OC)c2)ncn1CCc1ccccc1OC	none
O=C(CCC(=O)OC(C(=O)c1ccccc1)c1ccccc1)Nc1ccccc1 (stereo unspecified)	none (no result: Casp6 inh)
C=CCN1C(=O)C(CC(=O)NCC)SC1=Nc1ccc(S(N)(=O)=O)cc1 (stereo unspecified)	none (no result: Casp6 inh)
Cc1ccc(S(=O)(=O)Nc2cccc3cccnc23)cc1	none (no result: Casp6 inh)
COc1cccc(NC(=O)C2(C)CCN2C(C)C)c1OC (stereo unspecified)	none
Nc1nc(CSC(=S)N2CCN(c3ccccc3)CC2)nc(Nc2ccc(F)cc2)n1	none (no result: Casp6 inh)
COc1ccc(CNC(=O)CSc2nnc(C(F)(F)F)n2C)cc1	ARFGAP1 inh 29 | ARFGAP1 confirm inactive
COC(=O)C(Cc1ccccc1)NC(=O)CCc1c[nH]c2ccccc12 (stereo unspecified)	none
CN(C)S(=O)(=O)c1cccc(C(=O)OCC(=O)Nc2ccccc2OC(F)F)c1	none (no result: Casp6 inh)
COCc1cc(N2CCN(C(=O)OC(C)(C)C)C[C@@H]2C)ccc1N1C[C@@H](C)O[C@@H](C)C1	none
O=C(CSc1nnc(SCc2cccc3ccccc23)s1)N/N=C/c1c[nH]c2ccccc12	ARFGAP1 inh 32 (no result: Casp6 inh) | ARFGAP1 confirm inactive
CCOC(=O)c1c(C)[nH]c(C)c1S(=O)(=O)N(C)CC(=O)Nc1ccccc1OC	none
O=C(Nc1cccc(-c2cc3ccccc3oc2=O)c1)c1ccc(Br)o1	ARFGAP1 inh 26.8 | ARFGAP1 confirm inactive
Cc1cc(C)nc(SCC(=O)Nc2ncc(C(F)(F)F)cc2Cl)n1	none (no result: Casp6 inh)
COc1ccc(C(C[N+](=O)[O-])c2c(C)[nH]n(-c3ccccc3)c2=O)cc1 (stereo unspecified)	LEDGF integ inh 25.4, ASAP1 inh 30.1, ARFGAP1 inh 25.4, TDP2 inh 75.0 | ASAP1 inh confirm inactive | TDP2 inh conf 68.8 | IN multimer up inactive | TRFRET interf inactive | IN-LEDGF confirm 21.8
COc1cccc(-c2cnc3c(NC(C)=O)cc(-c4cccc(C(=O)NCCN(C)C)c4)cn23)c1	ARFGAP1 inh 44.3 | ARFGAP1 confirm inactive
COc1ccc(OC)c(/C=C2\Oc3cc(OCC(=O)N4CCC(C(=O)O)CC4)ccc3C2=O)c1	ARFGAP1 inh 42.4 | ARFGAP1 confirm 48.1
COc1ccc(NC(=O)c2ccc(NC(=O)COC(=O)CC(NC(=O)c3ccccc3Cl)c3ccccc3)cc2)cc1 (stereo unspecified)	ARFGAP1 inh 26 (no result: Casp6 inh) | ARFGAP1 confirm inactive
COc1cc(C(C#N)N2CCC(c3ccccc3)=N2)ccc1O (stereo unspecified)	ARFGAP1 inh 27 | ARFGAP1 confirm inactive
O=C(O)CSc1cc(NS(=O)(=O)c2cccc([N+](=O)[O-])c2)c2ccccc2c1O	Casp6 inh 68.0, LEDGF integ inh 16.0, ASAP1 inh 27.6, ARFGAP1 inh 25.1, TDP2 inh 62.9 | ASAP1 inh confirm inactive | ARFGAP1 confirm inactive | TDP2 inh conf 70.1 | IN multimer up inactive | TRFRET interf inactive | IN-LEDGF confirm 63.0
